Data reported in ChEMBL document CHEMBL1268856, “The tomato saponin, esculeoside A” (J Nat Prod, 2010).
Calls of active or inactive are those of the source. No cut-off for these calls is given here.

Assays:
MDM [1] = test: Antihyperlipidemic activity in human MDM cell assessed as inhibition of acetule-LDL-induced cholesterol ester accumulation after 24 hrs; assay type: functional, cell-based
Outline: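 Human monocyte-derived macrophages were incubated 24 h with 50 µg/mL acetyl-LDL plus 0.1 mM [3H]oleate conjugated to BSA, with or without compound. [3H]cholesteryl ester was separated by TLC and counted by radioscanner. Three independent experiments; means ± SD.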

[2] = molecular target: T1, Sterol O-acyltransferase 1 (Homo sapiens) (UniProt P35610); test: Inhibition of human ACAT1 expressed in CHO cells assessed as inhibition of [3H]oleate-induced cholesterol ester accumulation; assay type: cell-based
T1 sequence (whole entry): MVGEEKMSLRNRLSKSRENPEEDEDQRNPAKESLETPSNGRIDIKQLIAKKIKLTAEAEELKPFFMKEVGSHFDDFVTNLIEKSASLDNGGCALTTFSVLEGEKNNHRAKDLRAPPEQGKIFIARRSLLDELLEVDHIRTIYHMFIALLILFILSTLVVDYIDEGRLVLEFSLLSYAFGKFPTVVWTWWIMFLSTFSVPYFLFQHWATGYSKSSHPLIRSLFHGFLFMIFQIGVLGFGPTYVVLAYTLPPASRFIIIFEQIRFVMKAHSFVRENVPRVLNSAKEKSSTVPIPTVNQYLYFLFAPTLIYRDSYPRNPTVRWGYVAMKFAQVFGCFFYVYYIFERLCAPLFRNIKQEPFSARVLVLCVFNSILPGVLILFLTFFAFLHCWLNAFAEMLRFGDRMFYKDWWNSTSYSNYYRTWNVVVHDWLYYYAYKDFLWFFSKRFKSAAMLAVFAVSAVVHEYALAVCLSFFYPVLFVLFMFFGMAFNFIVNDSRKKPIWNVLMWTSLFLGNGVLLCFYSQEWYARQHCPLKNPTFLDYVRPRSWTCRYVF
Outline: (§1)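 CHO cells overexpressing human ACAT-1 or ACAT-2 were incubated 24 h in medium with 10% fetal calf serum, 0.1 mM [3H]oleate-BSA and the indicated compound concentrations. [3H]cholesteryl ester was separated by TLC and radioactivity measured. Repeated three times.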

[3] = molecular target: T2, Sterol O-acyltransferase 2 (Homo sapiens) (UniProt O75908); test: Inhibition of human ACAT2 expressed in CHO cells assessed as inhibition of [3H]oleate-induced cholesterol ester accumulation; assay type: cell-based; outline: as §1
T2 sequence (whole entry): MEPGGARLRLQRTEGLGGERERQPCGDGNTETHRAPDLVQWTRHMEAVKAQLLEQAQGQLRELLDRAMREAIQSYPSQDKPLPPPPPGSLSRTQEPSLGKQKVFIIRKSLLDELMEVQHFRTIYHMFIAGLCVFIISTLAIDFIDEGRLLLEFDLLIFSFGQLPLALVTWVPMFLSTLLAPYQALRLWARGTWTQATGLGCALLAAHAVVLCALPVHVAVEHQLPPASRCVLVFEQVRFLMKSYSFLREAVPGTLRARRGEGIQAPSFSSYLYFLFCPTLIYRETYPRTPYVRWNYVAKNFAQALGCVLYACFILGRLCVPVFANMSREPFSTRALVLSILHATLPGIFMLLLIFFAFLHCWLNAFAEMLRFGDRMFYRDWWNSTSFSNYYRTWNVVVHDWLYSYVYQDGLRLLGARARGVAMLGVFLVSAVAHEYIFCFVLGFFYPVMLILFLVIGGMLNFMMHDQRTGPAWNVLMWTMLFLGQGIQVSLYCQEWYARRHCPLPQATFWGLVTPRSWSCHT

MDM [4] = test: Antihyperlipidemic activity in human MDM cell assessed as inhibition of acetule-LDL-induced cholesterol ester accumulation after 5 hrs; assay type: functional, cell-based
Mus musculus [5] = test: Antihyperlipidemic in apoE deficient mouse assessed as reduction in LDL cholesterol level at 100 mg/kg qd after 90 hrs; assay type: functional; set-up: scale not given: the % may be the effect or the level left; settings: in the assay text read “after 90 days” for “after 90 hrs”
Outline: (§2)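 ApoE-deficient mice were fed diets with or without compound (100 mg/kg/day) for 90 days, n = 10 per group. Plasma total cholesterol, LDL cholesterol and triglyceride were then measured. Data are means ± SD.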

[6] = Cytotoxicity against human MDM cells at 100 uM; assay type: cell-based
Mus musculus [7] = test: Antiatherogenesis in apoE deficient mouse assessed as reduction in aortic lesions at 100 mg/kg qd; assay type: functional, Aorta; set-up: scale not given: the % may be the effect or the level left
Outline: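 ApoE-deficient mice given diet with or without compound at 100 mg/kg/day for 90 days, n = 10 per group. Aortic sinus cross sections stained with oil red O and viewed at ×200. Cross-sectional lesion area was quantified and compared with untreated controls.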

Mus musculus [8] = test: Antihyperlipidemic in apoE deficient mouse assessed as reduction in triglyceride level at 100 mg/kg qd after 90 hrs; assay type: functional; set-up: scale not given: the % may be the effect or the level left; settings: in the assay text read “after 90 days” for “after 90 hrs”; outline: as §2
Mus musculus [9] = test: Antihyperlipidemic in apoE deficient mouse assessed as reduction in total cholesterol level at 100 mg/kg qd after 90 hrs; assay type: functional; set-up: scale not given: the % may be the effect or the level left; settings: in the assay text read “after 90 days” for “after 90 hrs”; outline: as §2

Activity [2] | Activity [3] | SMILES | Activity (MDM [1]) | Activity (MDM [4]) | Activity (Mus musculus [5]) [%] | Activity [6] | Activity (Mus musculus [7]) [%] | Activity (Mus musculus [8]) [%] | Activity (Mus musculus [9]) [%]
Dose-dependent effect | Dose-dependent effect | C[C@@H]1[C@H]2[C@H](C[C@H]3[C@@H]4CC[C@H]5C[C@@H](O)CC[C@]5(C)[C@H]4CC[C@]23C)O[C@@]12NC[C@@H](CO)C[C@@H]2O | Active | Dose-dependent effect | – | – | – | – | –
– | – | CC(=O)O[C@H]1C[C@H](CO[C@@H]2O[C@H](CO)[C@@H](O)[C@H](O)[C@H]2O)CN[C@@]12O[C@H]1C[C@H]3[C@@H]4CC[C@H]5C[C@@H](O[C@@H]6O[C@H](CO)[C@H](O[C@@H]7O[C@H](CO)[C@@H](O)[C@H](O[C@@H]8OC[C@@H](O)[C@H](O)[C@H]8O)[C@H]7O[C@H]7O[C@H](CO)[C@@H](O)[C@H](O)[C@H]7O)[C@H](O)[C@H]6O)CC[C@]5(C)[C@H]4CC[C@]3(C)[C@H]1[C@H]2C [ESCULEOSIDE A] | Active | – | 25 | Non-toxic | 52 | 45 | 25
